Reference: ChEMBL document CHEMBL4265873, “Design and discovery of silybin analogues as antiproliferative compounds using a ring disjunctive - Based, natural product lead optimization approach” (Eur J Med Chem, 2017)
Calls of active or inactive are those of the source. The rule behind the calls is not given here.

Key:
PANC-1 = test: Cytotoxicity in human PANC1 cells assessed as reduction in cell viability incubated for 68 hrs by MTT assay; type: functional, cell-based; settings: PANC-1, 68 h
Outline: (§1)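 Cells were trypsinised and seeded at 5x10^3 cells/well. Compound was added at 0, 0.1, 0.3, 1, 3, 10, 30 and 100 µM for 68 h. MTT (4 mg/mL solution) was then added for 4 h, and the formazan was dissolved in DMSO. Absorbance read at 570 nm. IC50 was derived from % survival across the eight concentrations. Mean ± SD of three independent experiments, each in triplicate.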

2008 [1] = test: Induction of cell cycle arrest in human OV2008 cells assessed as cell accumulation at S phase at 2 uM incubated for 12 hrs by propidium iodide staining based flow cytometry (reference value: 5.2%); type: functional
Outline: (§2)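 OV2008 cells were plated at 1x10^6 cells/well and incubated with 0, 2 or 4 µM for 12 h. Cells were trypsinised, washed and resuspended in ice-cold PBS, then stained with propidium iodide for at least 15 min. Phase distribution was measured by flow cytometry. Means ± SD of three independent experiments in triplicate.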

2008 [2] = test: Induction of cell cycle arrest in human OV2008 cells assessed as cell accumulation at G2 phase at 4 uM incubated for 12 hrs by propidium iodide staining based flow cytometry (reference value: 2.5%); type: functional; outline: as §2
MDA-MB-231 = test: Cytotoxicity in human MDA-MB-231 cells assessed as reduction in cell viability incubated for 68 hrs by MTT assay; type: functional, cell-based; settings: MDA-MB-231, 68 h; outline: as §1
HEK293 = test: Cytotoxicity in HEK293 cells assessed as reduction in cell viability incubated for 68 hrs by MTT assay; type: cell-based; settings: Homo sapiens, HEK293, 68 h; outline: as §1
BT-20 = test: Cytotoxicity in human BT20 cells assessed as reduction in cell viability incubated for 68 hrs by MTT assay; type: functional, cell-based; settings: BT-20, 68 h; outline: as §1
A2780 [3] = test: Potency index, ratio of IC50 for silybin to IC50 for test compound for cytotoxicity in human A2780 cells assessed as reduction in cell viability incubated for 68 hrs by MTT assay; type: functional
A2780 [4] = test: Reduction in mitochondrial potential in human A2780 cells at 2 uM incubated for 12 hrs by Alexa Fluor 488 annexin V and mito-tracker red CMXRos dye staining based flow cytometry; type: functional, cell-based
Outline: (§3)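 Cells in complete medium were treated with 0, 2 or 4 µM for 12 h, then trypsinised. They were stained with MitoTracker Red (4 µL of 10 µM working solution per 1 mL of cells) for 30 min at 37 °C under 5% CO2. Cells were then resuspended in annexin-binding buffer with Alexa Fluor 488 annexin V for 15 min. Flow cytometry emission read at 530 and 585 nm. Two independent experiments, each in triplicate.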

2008 [5] = test: Induction of cell cycle arrest in human OV2008 cells assessed as cell accumulation at G2 phase at 2 uM incubated for 12 hrs by propidium iodide staining based flow cytometry (reference value: 2.5%); type: functional; outline: as §2
DU-145 = test: Cytotoxicity in human DU145 cells assessed as reduction in cell viability incubated for 68 hrs by MTT assay; type: functional, cell-based; settings: DU-145, 68 h; outline: as §1
[6] = Cytotoxicity in human CRL1459 cells assessed as reduction in cell viability incubated for 68 hrs by MTT assay; type: cell-based; outline: as §1
Homo sapiens [7] = species on record: Homo sapiens; test: Inhibition of tubulin alpha in human OV2008 cells assessed as induction of disturbance in cellular microtubule shape and integrity by measuring loss in microtubule long spindle shape at 2 to 4 uM after overnight incubation by immunofluorescence analysis; type: cell-based
[8] = Selectivity index, ratio of IC50 for cytotoxicity in human CRL1459 cells incubated for 68 hrs by MTT assay to IC50 for cytotoxicity in human A2780 cells incubated for 68 hrs by MTT assay; type: toxicity, cell-based; settings: CRL1459 cells versus A2780 cells, read-out: Ratio IC50
2008 [9] = test: Induction of cell cycle arrest in human OV2008 cells assessed as increase in cell accumulation at subG1 phase at 2 to 4 uM incubated for 12 hrs by propidium iodide staining based flow cytometry; type: functional; outline: as §2
2008 [10] = test: Induction of apoptosis in human OV2008 cells assessed as apoptosis cells level at 4 uM incubated for 12 hrs by Alexa Fluor 488 annexin V and mito-tracker red CMXRos dye staining based flow cytometry (reference value: 19.6%); type: functional; outline: as §3
2008 [11] = test: Induction of cell cycle arrest in human OV2008 cells assessed as cell accumulation at S phase at 4 uM incubated for 12 hrs by propidium iodide staining based flow cytometry (reference value: 5.2%); type: functional; outline: as §2
Homo sapiens [12] = species on record: Homo sapiens; test: Inhibition of tubulin alpha in human OV2008 cells assessed as induction of disturbance in cellular microtubule shape and integrity at 2 to 4 uM after overnight incubation by immunofluorescence analysis; type: cell-based
CHO = test: Cytotoxicity in CHO cells assessed as reduction in cell viability incubated for 68 hrs by MTT assay; type: cell-based; settings: Cricetulus griseus; outline: as §1
A2780 [13] = test: Cytotoxicity in human A2780 cells assessed as reduction in cell viability incubated for 68 hrs by MTT assay; type: functional, cell-based; settings: A2780, 68 h; outline: as §1
[14] = Selectivity index, ratio of IC50 for cytotoxicity in HEK293 cells incubated for 68 hrs by MTT assay to IC50 for cytotoxicity in human A2780 cells incubated for 68 hrs by MTT assay; type: toxicity, cell-based; settings: HEK293 cells versus A2780 cells, read-out: Ratio IC50
MCF7 = test: Cytotoxicity in human MCF7 cells assessed as reduction in cell viability incubated for 68 hrs by MTT assay; type: functional, cell-based; settings: MCF7, 68 h; outline: as §1
[15] = Selectivity index, ratio of IC50 for cytotoxicity in CHO cells incubated for 68 hrs by MTT assay to IC50 for cytotoxicity in human OV2008 cells incubated for 68 hrs by MTT assay; type: toxicity, cell-based; settings: Chinese hamster (CHO cells), CHO cells versus OV2008 cells, read-out: Ratio IC50
2008 [16] = test: Reduction in mitochondrial potential in human OV2008 cells at 2 uM incubated for 12 hrs by Alexa Fluor 488 annexin V and mito-tracker red CMXRos dye staining based flow cytometry; type: functional, cell-based; outline: as §3
Homo sapiens [17] = species on record: Homo sapiens; test: Inhibition of tubulin alpha in human OV2008 cells assessed as reduction in alpha-tubulin fluorescence at 2 to 4 uM after overnight incubation by immunofluorescence analysis; type: cell-based
A2780 [18] = test: Induction of morphological changes in human A2780 cells at 1 to 4 uM incubated for 68 hrs; type: functional, cell-based
Outline: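 OV2008 and A2780 cells, with CHO alongside, were exposed to 0, 1, 2 or 4 µM for 68 h. Each triplicate treatment was photographed at 20X under an inverted microscope to assess morphology.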

2008 [19] = test: Induction of cell cycle arrest in human OV2008 cells assessed as cell accumulation at G1 phase at 4 uM incubated for 12 hrs by propidium iodide staining based flow cytometry (reference value: 79.1%); type: functional; outline: as §2
2008 [20] = test: Potency index, ratio of IC50 for silybin to IC50 for test compound for cytotoxicity in human OV2008 cells assessed as reduction in cell viability incubated for 68 hrs by MTT assay; type: functional
2008 [21] = test: Reduction in alpha-tubulin expression human OV2008 cells at 2 to 4 uM measured after overnight incubation by Western blot analysis; type: functional, cell-based
A2780 [22] = test: Induction of apoptosis in human A2780 cells assessed as apoptosis cells level at 4 uM incubated for 12 hrs by Alexa Fluor 488 annexin V and mito-tracker red CMXRos dye staining based flow cytometry (reference value: 0.0%); type: functional; outline: as §3

For `O=C(/C=C/c1cccc(OCc2ccccc2)c1)c1ccc(O)cc1`, the IC50 (PANC-1) was 2.6 µM, the Activity 2008 [1] was 4.4% and the Activity 2008 [2] was 1.9%. The IC50 (MDA-MB-231) was 2.9 µM, the IC50 (HEK293) was 5.4 µM and the IC50 (BT-20) was 5.1 µM. For the same compound, the “Ratio IC50” value (A2780 [3]) was 30 - 200, the Activity (A2780 [4]) was “Active” and the Activity 2008 [5] was 2.7%. The IC50 (DU-145) was 6.3 µM, the IC50 [6] was 8.5 µM and the inhibition (Homo sapiens [7]) was “Active”. The selectivity ratio at 68 h [8] was 6 to 30, the Activity 2008 [9] was “Dose-dependent effect” and the Activity 2008 [10] was 42.5%. The Activity 2008 [11] was 5.2%, the inhibition (Homo sapiens [12]) was “Active” and the IC50 (CHO) was 8.1 µM. For the same compound, the IC50 (A2780 [13]) was 1 µM, the selectivity ratio at 68 h [14] was 6 to 30 and the IC50 (MCF7) was 2.8 µM. The selectivity ratio at 68 h [15] was 6 to 30, the Activity 2008 [16] was “Active” and the inhibition (Homo sapiens [17]) was “Active”. The Activity (A2780 [18]) was “Active”, the Activity 2008 [19] was 45.3% and the “Ratio IC50” value 2008 [20] was 30 - 200. For the same compound, the Activity 2008 [21] was “Active” and the Activity (A2780 [22]) was 38%.
